Experimental data published in ChEMBL document CHEMBL1156597, “Structure-activity relationship of kahalalide F synthetic analogues” (J Med Chem, 2008).

Columns and labels:
DU-145 = test: Cytotoxicity against human DU145 cells after 48 hrs by SRB assay; type: functional, cell-based; conditions: Homo sapiens, DU-145, 48 h; for CC50: read-out: LC50 (the source's name); for GI50: read-out: GI50
Outline: (§1)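 Cells grown in RPMI 1640 with 10% FBS and penicillin/streptomycin at 37 °C and 5% CO₂, trypsinized, then seeded at 5 × 10³/well. After 18 h drug-free attachment, samples in DMSO/EtOH/PBS (0.5:0.5:99) were added for 48 h continuous exposure. Cells were fixed with cold TCA (1 h, 4 °C) and stained with SRB (10 min). Tris-solubilized stain read at 490 nm. Triplicate wells, mean ± SD; GI₅₀ derived.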

K562 = test: Cytotoxicity against human K562 cells after 48 hrs by SRB assay; type: functional; conditions: K562, 48 h; for CC50: read-out: LC50 (the source's name); outline: as §1
LNCaP = test: Cytotoxicity against human LNcaP cells after 48 hrs by SRB assay; type: functional; conditions: for CC50: read-out: LC50 (the source's name); outline: as §1
LoVo [1] = test: Cytotoxicity against human doxorubicin resistant LoVo cells after 48 hrs by SRB assay; type: functional; conditions: for CC50: read-out: LC50 (the source's name); outline: as §1
HT-29 = test: Cytotoxicity against human HT29 cells after 48 hrs by SRB assay; type: functional, cell-based; conditions: Homo sapiens, HT-29, 48 h; for CC50: read-out: LC50 (the source's name); outline: as §1
SK-MEL-28 = test: Cytotoxicity against human SK-MEL-28 cells after 48 hrs by SRB assay; type: functional, cell-based; conditions: Homo sapiens, SK-MEL-28, 48 h; for GI50: read-out: GI50; for CC50: read-out: LC50 (the source's name); outline: as §1
[2] = Cytotoxicity against human IGROV-ET cells after 48 hrs by SRB assay; type: functional; conditions: for CC50: read-out: LC50 (the source's name); outline: as §1
[3] = Cytotoxicity against human IGROV cells after 48 hrs by SRB assay; type: functional; conditions: for CC50: read-out: LC50 (the source's name); outline: as §1
LoVo [4] = test: Cytotoxicity against human LoVo cells after 48 hrs by SRB assay; type: functional; conditions: for CC50: read-out: LC50 (the source's name)
HeLa = test: Cytotoxicity against human HeLa cells after 48 hrs by SRB assay; type: functional; conditions: for CC50: read-out: LC50 (the source's name); outline: as §1
[5] = Cytotoxicity against human HeLa-APL cells after 48 hrs by SRB assay; type: functional; outline: as §1
A549 = test: Cytotoxicity against human A549 cells after 48 hrs by SRB assay; type: functional, cell-based; conditions: Homo sapiens, A549, 48 h; for GI50: read-out: GI50; outline: as §1
PANC-1 = test: Cytotoxicity against human PANC1 cells after 48 hrs by SRB assay; type: functional; conditions: PANC-1, 48 h; for CC50: read-out: LC50 (the source's name); outline: as §1

SMILES | CC50 (DU-145) [µM] | CC50 (K562) [µM] | CC50 (LNCaP) [µM] | GI50 (LoVo [1]) [µM] | TGI (LoVo [1]) [µM] | CC50 (LoVo [1]) [µM] | CC50 (HT-29) [µM] | TGI (SK-MEL-28) [µM] | GI50 (SK-MEL-28) [µM] | CC50 (SK-MEL-28) [µM] | GI50 [2] [µM] | GI50 ([2]; read-out: GI50) [µM] | CC50 [2] [µM] | CC50 [3] [µM] | GI50 (LoVo [4]) [µM] | CC50 (LoVo [4]) [µM] | CC50 (HeLa) [µM] | LC50 (concentration giving 50% net cell kill) [5] [µM] | LC50 (A549) [µM] | CC50 (PANC-1) [µM] | further results
C/C=C1\NC(=O)[C@H](Cc2ccccc2)NC(=O)[C@@H](C(C)C)NC(=O)[C@@H]([C@H](C)CC)NC(=O)[C@H](NC(=O)[C@H](NC(=O)[C@H](CCCN)NC(=O)[C@H]2CCCCN2C(=O)[C@H](NC(=O)[C@@H](NC(=O)[C@@H](NC(=O)[C@H](NC(=O)CC[C@@H](C)CC)C(C)C)[C@@H](C)O)C(C)C)C(C)C)[C@H](C)CC)[C@H](C)OC(=O)[C@H](C(C)C)NC1=O | 1.3 | 2.16 | 1.31 | 1.22 | 1.82 | 1.7 | 0.447 | 1.47 | 1.59 | 1.36 | 0.632 | 0.894 | 0.483 | 0.487 | 2.25 | 0.678 | 1.08 | 0.978 | 6.72 | 2.02 | GI50 [3]: 0.786 µM; GI50 ([3]; read-out: GI50): 1.39 µM; TGI (LoVo [4]): 2.34 µM; GI50 (HeLa): 3.08 µM; TGI (HeLa): 2.66 µM; GI50 [5]: 1.51 µM; TGI [5]: 1.45 µM; TGI (A549): 8.7 µM; GI50 (A549): 8 µM
C/C=C1\NC(=O)[C@H](Cc2ccccc2)NC(=O)[C@@H](C(C)C)NC(=O)[C@@H]([C@H](C)CC)NC(=O)[C@H](NC(=O)[C@H](NC(=O)[C@H](CCCN)NC(=O)[C@@H]2CCCN2C(=O)[C@H](NC(=O)[C@@H](NC(=O)[C@@H](NC(=O)[C@H](NC(=O)CC[C@@H](C)CC)C(C)C)[C@@H](C)O)C(C)C)C(C)C)[C@H](C)CC)[C@H](C)OC(=O)[C@H](C(C)C)NC1=O | 1.43 | 2.18 | 1.63 |  |  | 1.87 | 6.76 |  |  | 1.62 |  |  | 0.549 | 0.525 |  | 0.794 | 1.09 | 0.986 | 6.78 | 2.04 | 
C/C=C1\NC(=O)[C@H](Cc2ccccc2)NC(=O)[C@@H](C(C)C)NC(=O)[C@@H]([C@H](C)CC)NC(=O)[C@H](NC(=O)[C@H](NC(=O)[C@H](CCCN)NC(=O)[C@H]2CCCN2C(=O)[C@H](NC(=O)[C@@H](NC(=O)[C@@H](NC(=O)[C@@H](CC(C)C)NC(=O)CCCC(C)C)[C@@H](C)O)C(C)C)C(C)C)[C@H](C)CC)[C@H](C)OC(=O)[C@H](C(C)C)NC1=O | 0.889 | 2.18 | 1.13 | 0.325 | 0.329 | 3.37 | 0.509 | 1.07 | 1.09 | 1.06 | 0.298 | 1.31 | 0.365 | 5.64 | 0.608 | 0.856 | 0.955 | 0.948 | 1.08 | 2.79 | TGI (DU-145): 1.07 µM; GI50 (DU-145): 1.34 µM; GI50 (K562): 2.72 µM; TGI (K562): 2.43 µM; GI50 (LNCaP): 1.79 µM; TGI (LNCaP): 2.55 µM; GI50 (HT-29): 0.661 µM; TGI (HT-29): 0.728 µM; GI50 [3]: 0.845 µM; GI50 ([3]; read-out: GI50): 1.05 µM; TGI (LoVo [4]): 0.842 µM; GI50 [5]: 1 µM; TGI [5]: 1.46 µM; GI50 (PANC-1): 2.91 µM; TGI (PANC-1): 5.21 µM
C/C=C1\NC(=O)[C@H](Cc2ccccc2)NC(=O)[C@@H](C(C)C)NC(=O)[C@@H]([C@@H](C)CC)NC(=O)[C@H](NC(=O)[C@H](NC(=O)[C@H](CCCN)NC(=O)[C@H]2CCCN2C(=O)[C@H](NC(=O)[C@@H](NC(=O)[C@@H](NC(=O)[C@H](NC(=O)CCCC(C)C)[C@@H](C)O)[C@@H](C)O)C(C)C)C(C)C)[C@@H](C)CC)[C@@H](C)OC(=O)[C@H](C(C)C)NC1=O | 9.29 | 2.37 | 1.14 | 0.325 | 0.327 | 0.331 | 0.575 | 1.16 | 1.22 | 1.1 | 0.231 | 1 | 0.257 | 0.582 | 0.367 | 0.896 | 1.02 | 0.977 | 1.03 | 2.81 | TGI (DU-145): 1.15 µM; GI50 (DU-145): 1.47 µM; GI50 (LNCaP): 1.95 µM; TGI (LNCaP): 2.58 µM; GI50 (HT-29): 1.06 µM; TGI (HT-29): 0.886 µM; GI50 [3]: 0.909 µM; GI50 ([3]; read-out: GI50): 1.17 µM; TGI (LoVo [4]): 0.727 µM; GI50 [5]: 1.04 µM; TGI [5]: 1.52 µM; TGI (A549): 1.26 µM; GI50 (A549): 1.55 µM; GI50 (PANC-1): 3.91 µM; TGI (PANC-1): 5.26 µM
C/C=C1\NC(=O)[C@H](Cc2ccccc2)NC(=O)[C@@H](C(C)C)NC(=O)[C@@H]([C@H](C)CC)NC(=O)[C@H](NC(=O)[C@H](NC(=O)[C@H](CCCN)NC(=O)[C@H]2CCCN2C(=O)[C@H](NC(=O)[C@@H](NC(=O)[C@@H](NC(=O)[C@H]2CCCN2C(=O)CCCC(C)C)[C@@H](C)O)C(C)C)C(C)C)[C@H](C)CC)[C@H](C)OC(=O)[C@H](C(C)C)NC1=O | 1.16 | 1.8 | 1.06 | 3.51 | 3.37 | 3.27 | 1.14 | 1.24 | 1.05 | 1.14 | 0.608 | 4.7 | 0.426 | 0.768 |  | 1.5 | 1.09 | 1.01 | 1.24 | 2.82 | GI50 (K562): 1.31 µM; TGI (K562): 1.53 µM; GI50 (LNCaP): 1.16 µM; TGI (LNCaP): 1.11 µM; GI50 [5]: 1.18 µM; TGI [5]: 1.65 µM; GI50 (PANC-1): 2.75 µM; TGI (PANC-1): 3.8 µM
C/C=C1\NC(=O)[C@H](Cc2ccccc2)NC(=O)[C@@H](C(C)C)NC(=O)[C@@H]([C@H](C)CC)NC(=O)[C@H](NC(=O)[C@H](NC(=O)[C@H](CCCN)NC(=O)[C@@H]2CC[C@H](c3ccccc3)N2C(=O)[C@H](NC(=O)[C@@H](NC(=O)[C@@H](NC(=O)[C@H](NC(=O)CC[C@@H](C)CC)C(C)C)[C@@H](C)O)C(C)C)C(C)C)[C@H](C)CC)[C@H](C)OC(=O)[C@H](C(C)C)NC1=O | 1.36 | 2.08 | 1.55 |  |  | 1.78 | 0.643 |  |  | 1.54 |  |  | 5.22 | 0.499 | 7.33 | 0.756 | 1.04 | 0.938 | 6.44 | 1.94 | TGI (LoVo [4]): 6.17 µM
C/C=C1\NC(=O)[C@H](Cc2ccccc2)NC(=O)[C@@H](C(C)C)NC(=O)[C@@H]([C@H](C)CC)NC(=O)[C@H](NC(=O)[C@H](NC(=O)[C@H](CCCN)NC(=O)[C@H]2Cc3ccccc3CN2C(=O)[C@H](NC(=O)[C@@H](NC(=O)[C@@H](NC(=O)[C@H](NC(=O)CC[C@@H](C)CC)C(C)C)[C@@H](C)O)C(C)C)C(C)C)[C@H](C)CC)[C@H](C)OC(=O)[C@H](C(C)C)NC1=O | 1.37 | 2.1 | 1.51 | 2.29 | 2.49 | 1.74 | 0.426 | 3.11 | 3.63 | 1.56 | 0.779 | 1.06 | 0.527 | 0.464 | 2.62 | 0.685 | 1.05 | 0.947 | 6.5 | 1.95 | TGI (DU-145): 2.28 µM; GI50 (DU-145): 2.39 µM; GI50 [3]: 0.806 µM; GI50 ([3]; read-out: GI50): 1.52 µM; TGI (LoVo [4]): 2.54 µM; TGI (A549): 1.54 µM; GI50 (A549): 1.43 µM
